Four molecules from BindingDB's records for doi:10.1016/j.bmc.2018.01.022 (Csic and Universidad De Sevilla, 2018) can be followed below.

The target in one assay is T1, Midkine (Homo sapiens, UniProt P21741).
T1 sequence (P21741 whole entry): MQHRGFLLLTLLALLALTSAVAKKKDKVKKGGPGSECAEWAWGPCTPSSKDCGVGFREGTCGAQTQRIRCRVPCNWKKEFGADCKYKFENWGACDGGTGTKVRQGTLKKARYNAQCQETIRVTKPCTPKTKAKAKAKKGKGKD
The experiment in a line: Inhibition of fluorescein labelled heparin-like hexasaccharide probe binding to recombinant human midkine after 5 mins by fluorescence polarization assay. Summed up:
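Recombinant human midkine at 63 nM final with 10 nM fluorescein-labelled heparin-like hexasaccharide probe in PBS (10 mM, pH 7.4) plus 0.5% BSA. […] Shaken 5 min in the dark; polarization read at ex 485 / em 535 nm. Triplicate wells averaged, one-site competition fit for IC50. At least three independent experiments.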

For assay [1], the target named is Fibroblast growth factor 2 (Homo sapiens, UniProt P09038). The experiment in a line: Inhibition of fluorescein labelled heparin-like hexasaccharide probe binding to recombinant human FGF-2 after 5 mins by fluorescence polarization assay. In a few lines: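 Competition fluorescence polarization in PBS (10 mM, pH 7.4) with 0.5% BSA final. Recombinant human FGF-2 at 97 nM final, fluorescein-labelled heparin-like hexasaccharide probe at 10 nM final, inhibitor serially diluted, final 25 µM to 12.5 nM. Shaken 5 min in the dark, then read at ex 485 / em 535 nm. Triplicate wells. One-site competitive fit against log concentration gives IC50. Mean ± SD of three independent experiments.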
Fibroblast growth factor 2, sequence (P09038 143-288 limits assumed): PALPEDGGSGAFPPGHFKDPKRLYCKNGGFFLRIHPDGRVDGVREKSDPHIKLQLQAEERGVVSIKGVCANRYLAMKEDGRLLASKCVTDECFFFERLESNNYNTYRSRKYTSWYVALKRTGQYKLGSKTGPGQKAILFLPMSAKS

A word on the IC50: it is the concentration at which inhibition is half-maximal. Consider `COc1ccc(O[C@@H]2O[C@H](CO)[C@@H](O[C@@H]3O[C@H](COS(=O)(=O)O)[C@@H](OS(=O)(=O)O)[C@H](O)[C@H]3NC(C)=O)[C@H](OCc3ccccc3)[C@H]2O)cc1`, for which the IC50 on Midkine was above 250000 nM.

Regarding `COc1ccc(O[C@@H]2O[C@H](COC(=O)CCC(F)(F)C(F)(F)C(F)(F)C(F)(F)C(F)(F)C(F)(F)C(F)(F)C(F)(F)F)[C@@H](O[C@@H]3O[C@H](COS(=O)(=O)O)[C@@H](OS(=O)(=O)O)[C@H](O[C@@H]4O[C@H](COC(=O)C(C)(C)C)[C@@H](O[C@@H]5O[C@H](COS(=O)(=O)O)[C@@H](OS(=O)(=O)O)[C@H](OC(=O)CCC(C)=O)[C@H]5N5C(=O)c6ccccc6C5=O)[C@H](OCc5ccccc5)[C@H]4OC(=O)c4ccccc4)[C@H]3N3C(=O)c4ccccc4C3=O)[C@H](OCc3ccccc3)[C@H]2OC(=O)c2ccccc2)cc1`, the IC50 at Midkine was found to be 270 nM; in assay [1], 2400 nM.

With `COc1ccc(O[C@@H]2O[C@H](COC(=O)CCC(F)(F)C(F)(F)C(F)(F)C(F)(F)C(F)(F)C(F)(F)C(F)(F)C(F)(F)F)[C@@H](O[C@@H]3O[C@H](COS(=O)(=O)O)[C@@H](OS(=O)(=O)O)[C@H](OC(=O)CCC(C)=O)[C@H]3N3C(=O)c4ccccc4C3=O)[C@H](OCc3ccccc3)[C@H]2OC(=O)c2ccccc2)cc1`, the IC50 on Midkine worked out at 700 nM.

Consider `COc1ccc(O[C@@H]2O[C@H](CO)[C@@H](O[C@@H]3O[C@H](COS(=O)(=O)O)[C@@H](OS(=O)(=O)O)[C@H](O)[C@H]3NC(C)=O)[C@H](O)[C@H]2O)cc1`, for which, at Midkine, the IC50 is above 250000 nM.
